molecular target: Geranylgeranyl transferase type I (Homo sapiens, UniProt P49354+P53609); experiment: Inhibition of Geranylgeranyl transferase type I; assay type: protein-complex assay

Row | SMILES | IC50 [nM]
1 | CSCC[C@H](NC(=O)[C@@H]1Cc2ccccc2CN1C(=O)[C@@H](NC(=O)c1c[nH]cn1)C(C)C)C(=O)O | 25800
2 | CC(C)(C)[C@H](NCCCc1cnc[nH]1)C(=O)N1Cc2ccccc2C[C@H]1C(=O)N[C@@H](CCC(N)=O)C(=O)O | 106000
3 | CC(C)(C)[C@H](NCCc1c[nH]cn1)C(=O)N1Cc2ccccc2C[C@H]1C(=O)N[C@@H](CCC(N)=O)C(=O)O | 30500
4 | CSCC[C@H](NC(=O)[C@@H]1Cc2ccccc2CN1C(=O)[C@@H](NC(=O)Cc1c[nH]cn1)C(C)C)C(=O)O | 2020
5 | CC(C)(C)[C@H](NC(=O)CCc1c[nH]cn1)C(=O)N1Cc2ccccc2C[C@H]1C(=O)N[C@@H](CCC(N)=O)C(=O)O | 168000
6 | CSCC[C@H](NC(=O)[C@@H]1Cc2ccccc2CN1C(=O)[C@@H](NCc1c[nH]cn1)C(C)C)C(=O)O | 17400
7 | CSCC[C@H](NC(=O)[C@@H]1Cc2ccccc2CN1C(=O)[C@@H](NCCc1c[nH]cn1)C(C)C)C(=O)O | 234

molecular target: Protein farnesyltransferase (Homo sapiens, UniProt P49354+P49356); experiment: Inhibition of Farnesyltransferase; assay type: protein-complex assay

Row | SMILES | IC50 [nM]
8 | CSCC[C@H](NC(=O)[C@@H]1Cc2ccccc2CN1C(=O)[C@@H](NC(=O)c1c[nH]cn1)C(C)C)C(=O)O | 84
9 | CC(C)(C)[C@H](NCCCc1cnc[nH]1)C(=O)N1Cc2ccccc2C[C@H]1C(=O)N[C@@H](CCC(N)=O)C(=O)O | 20
10 | CC(C)(C)[C@H](NCCc1c[nH]cn1)C(=O)N1Cc2ccccc2C[C@H]1C(=O)N[C@@H](CCC(N)=O)C(=O)O | 3.4
11 | CC(C)(C)[C@H](NC(=O)Cc1c[nH]cn1)C(=O)N1Cc2ccccc2C[C@H]1C(=O)N[C@@H](CCC(N)=O)C(=O)O | 28
12 | CSCC[C@H](NC(=O)[C@@H]1Cc2ccccc2CN1C(=O)[C@@H](NC(=O)Cc1c[nH]cn1)C(C)C)C(=O)O | 6.6
13 | CSCC[C@H](NC(=O)[C@H](Cc1ccccc1)NC(=O)[C@@H](NC(=O)[C@@H](N)Cc1cnc[nH]1)C(C)C)C(=O)O | 6800
14 | CC(C)(C)[C@H](NC(=O)CCc1c[nH]cn1)C(=O)N1Cc2ccccc2C[C@H]1C(=O)N[C@@H](CCC(N)=O)C(=O)O | 4.4
15 | CSCC[C@H](NC(=O)[C@@H]1Cc2ccccc2CN1C(=O)[C@@H](NCc1c[nH]cn1)C(C)C)C(=O)O | 114
16 | CSCC[C@H](NC(=O)[C@@H]1Cc2ccccc2CN1C(=O)[C@@H](NCCc1c[nH]cn1)C(C)C)C(=O)O | 0.79

test system: NIH3T3; experiment: Highest tested nontoxic concentration (maximum tolerated dose) against NIH3T3 cells in XTT assay; assay type: functional, Mus musculus
Summary of the method: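 Untransformed NIH 3T3 cells were seeded at 2500 cells/well. Cells were incubated 48 h at 37 °C, then XTT with phenazine methosulfate was added. XTT reduction served as the measure of live cells.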

Row | SMILES | MTD [µM]
17 | CC(C)(C)[C@H](NC(=O)Cc1c[nH]cn1)C(=O)N1Cc2ccccc2C[C@H]1C(=O)N[C@@H](CCC(N)=O)C(=O)O | >150
18 | CSCC[C@H](NC(=O)[C@@H]1Cc2ccccc2CN1C(=O)[C@@H](NC(=O)Cc1c[nH]cn1)C(C)C)C(=O)O | >150
19 | CSCC[C@H](NC(=O)[C@@H]1Cc2ccccc2CN1C(=O)[C@@H](NCCc1c[nH]cn1)C(C)C)C(=O)O | >150

test system: Rat1; experiment: Inhibition of anchorage-independent growth of H-Ras-transformed rat-1 cells in soft agar; assay type: functional, cell-based

Row | SMILES | IC50 [nM]
20 | CC(C)(C)[C@H](NCCc1c[nH]cn1)C(=O)N1Cc2ccccc2C[C@H]1C(=O)N[C@@H](CCC(N)=O)C(=O)O | 3200
21 | CC(C)(C)[C@H](NC(=O)Cc1c[nH]cn1)C(=O)N1Cc2ccccc2C[C@H]1C(=O)N[C@@H](CCC(N)=O)C(=O)O | 3900
22 | CSCC[C@H](NC(=O)[C@@H]1Cc2ccccc2CN1C(=O)[C@@H](NC(=O)Cc1c[nH]cn1)C(C)C)C(=O)O | 50000
23 | CSCC[C@H](NC(=O)[C@@H]1Cc2ccccc2CN1C(=O)[C@@H](NCCc1c[nH]cn1)C(C)C)C(=O)O | 3800

From ChEMBL document CHEMBL1129732, “Potent, cell active, non-thiol tetrapeptide inhibitors of farnesyltransferase” (J Med Chem, 1996)
